Experimental data pooled from the literature.
Each line is one published result; the experiments were not run side by side. ≈ marks a conversion by molar mass, not a printed value.

Cc1cc(C#N)cc(C)c1Oc1nc(Nc2ccc(C#N)cc2)nc(N)c1Br — thermodynamic solubility (FaSSIF; 24 h, pH 6.5): 0.52 µg/mL
CC1(F)CN(C(=O)Cn2c(=O)c(C(=O)NCc3ccc(Cl)cc3)cc3nccnc32)C1 — thermodynamic solubility (aqueous buffer; 24 h, pH 7.4, 37 °C): 52.6 µM
N#C/C(=C\c1c[nH]nc1-c1cccc(Br)c1)C(=O)O — kinetic solubility (PBS; 24 h, pH 7.4): 0.1 µM (≈ 0.0318 µg/mL)
CCn1cc(C2CC2)c2c(Cc3ccc(C(F)(F)F)nc3)n(C)nc2c1=O — kinetic solubility (nephelometry; aqueous buffer; 30 min, pH 6.5): 130 to 260 µM (≈ 48.9 to 97.9 µg/mL)
CC1(F)CN(C(=O)Cn2c(=O)c(C(=O)NCc3ccc(Cl)cc3)cc3nc(N4CCN(CC(=O)O)C4=O)cnc32)C1 — thermodynamic solubility (aqueous buffer; 24 h, pH 7.4, 37 °C): 5660 µM
CCn1cc(C2CC2)c2c(Cc3ccc(C(F)(F)F)c(F)c3)n(C)nc2c1=O — kinetic solubility (nephelometry; aqueous buffer; 30 min, pH 6.5): 16 to 32 µM (≈ 6.29 to 12.6 µg/mL)
C[C@H]1COC2=C1C(=O)C(=O)c1c2ccc2c1CCCC2(C)C — thermodynamic solubility (PBS; 24 h, pH 7.4, 25 °C): 18.3 µg/mL
CN(C)C(=O)CN1CCN(c2cnc3c(cc(C(=O)NCc4ccc(Cl)cc4)c(=O)n3CC(=O)N3CC(C)(F)C3)n2)C1=O — thermodynamic solubility (aqueous buffer; 24 h, pH 7.4, 37 °C): < 1.56 µM
CCNC(=O)c1cnn(-c2ccc(-n3ccc(Cl)c(Cl)c3=O)cc2)c1C(F)(F)F — kinetic solubility (PBS; 24 h, pH 7.4): 0.2 µM (≈ 0.089 µg/mL)
Cn1nc2c(=O)n(C3CC3)ccc2c1[C@](C)(O)c1cnc(C(F)(F)F)c(Cl)c1 — kinetic solubility (nephelometry; aqueous buffer; 30 min, pH 6.5): 80 to 160 µM (≈ 33 to 66 µg/mL)
CCNCc1cnn(-c2ccc(-n3ccc(Cl)c(Cl)c3=O)cc2)c1C(F)(F)F — kinetic solubility (PBS; 24 h, pH 7.4): 144 µM (≈ 62.1 µg/mL)
CCn1cc(C2CC2)c2c(Cc3cnc(C(F)(F)F)c(Cl)c3)n(C)nc2c1=O — kinetic solubility (nephelometry; aqueous buffer; 30 min, pH 6.5): 50 to 100 µM (≈ 20.5 to 41.1 µg/mL)
O=C(O)c1cn(-c2ccc(-c3ccc(C(=O)N4CCNCC4)cc3)cc2)cc(O)c1=O — kinetic solubility (aqueous buffer; pH 7.4): 290 µM (≈ 122 µg/mL)
CC[C@@](N)(c1cnc(C(F)(F)F)c(Cl)c1)c1c2ncn(C3CC3)c(=O)c2nn1C — kinetic solubility (nephelometry; aqueous buffer; 30 min, pH 6.5): 80 to 160 µM (≈ 34.1 to 68.3 µg/mL)
Cn1cncc1[C@@](N)(c1ccc(Cl)cc1)c1ccc2c(c1)c(-c1cccc(Cl)c1)cc(=O)n2C — solubility (FeSSIF; pH 5, 37 °C): 448 µg/mL (≈ 915 µM)
